# From ChEMBL document CHEMBL4732215, “In vitro and in vivo antiplasmodial activity of novel quinoline derivative compounds by molecular hybridization” (Eur J Med Chem, 2021)
# Key:
# [1] = (§1) Hemolytic activity against human RBC at 150 uM incubated for 16 hrs by spectrophotometric analysis; type: ADME, cell-based, Erythrocyte; details: human red blood cells (erythrocytes), read-out: Activity
# Outline: (§2)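 Red blood cells were incubated with compound at 37 °C for 16 h, with 1% saponin as positive and PBS as negative control. Tubes were centrifuged at 2000 rpm for 3 min, and supernatant absorbance was read at 540 nm. Percent hemolysis was calculated relative to the saponin and PBS mean absorbances. Means were compared by ANOVA with Tukey test.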
# [2] = Cytotoxicity against human WI26VA4 cells assessed as reduction in cell viability incubated for 48 hrs by MTT assay; type: cell-based
# [3] = tested on: Plasmodium falciparum; test: Antimalarial activity against chloroquine-resistant Plasmodium falciparum W2 infected in human RBC assessed as reduction in HRP2 level by ELISA; type: functional, organism-based; details: W2, Erythrocyte
# [4] = Selectivity index, ratio of CC50 for human WI-26VA-4 cells to IC50 for chloroquine-resistant ring-stage Plasmodium falciparum W2 infected in human RBC; type: toxicity; details: read-out: Ratio CC50/IC50
# [5] = tested on: Plasmodium berghei; test: Antimalarial activity against Plasmodium berghei NK65 infected in Swiss mouse assessed as parasitemia at 15 mg/kg, po administered for 4 days and measured on day 5 post infection by Giemsa staining based microscopic analysis (reference value: 100 %); type: functional; details: time 4 day
# Outline: (§3)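 Modified suppressive test in female Swiss mice infected with P. berghei NK65. Compounds were solubilized in 5% DMSO, diluted in water, and given by gavage. Parasitemia was read on Giemsa-stained blood smears on days 5 and 9 post-infection. Inhibition of parasite multiplication = [(A−B)/A]×100, where A is parasitemia of the water + 5% DMSO group.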
# [6] = tested on: Plasmodium berghei; test: Antimalarial activity against Plasmodium berghei NK65 infected in Swiss mouse assessed as parasitemia at 15 mg/kg, po administered for 4 days and measured on day 9 post infection by Giemsa staining based microscopic analysis (reference value: 100 %); type: functional; details: time 4 day; outline: as §3
# [7] = tested on: Erythrocyte; test: as §1; type: ADME, cell-based; details: erythrocyte, 16 h, 150 µM; outline: as §2
# [8] = tested on: Plasmodium berghei; test: Antimalarial activity against Plasmodium berghei NK65 infected in Swiss mouse assessed as parasitemia at 10 mg/kg, po administered for 4 days and measured on day 5 post infection by Giemsa staining based microscopic analysis (reference value: 100 %); type: functional; details: time 4 day; outline: as §3
# [9] = tested on: Plasmodium berghei; test: Antimalarial activity against Plasmodium berghei NK65 infected in Swiss mouse assessed as parasitemia at 10 mg/kg, po administered for 4 days and measured on day 9 post infection by Giemsa staining based microscopic analysis (reference value: 100 %); type: functional; details: time 4 day; outline: as §3
# [10] = tested on: Plasmodium berghei; test: Antimalarial activity against Plasmodium berghei NK65 infected in Swiss mouse assessed as parasitemia at 5 mg/kg, po administered for 4 days and measured on day 5 post infection by Giemsa staining based microscopic analysis (reference value: 100 %); type: functional; details: time 4 day
# Outline: (§4)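 Modified Peters 4-day suppressive test in female Swiss mice infected with P. berghei NK65. Dosing was by gavage, with compounds dissolved in 5% DMSO and diluted in water. Parasitemia was read on Giemsa-stained blood smears. Inhibition of parasite multiplication = [(A−B)/A]×100, where A is the water + 5% DMSO group and B the treated group; both are group mean parasitemias.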
# [11] = tested on: Plasmodium berghei; test: Antimalarial activity against Plasmodium berghei NK65 infected in Swiss mouse assessed as parasitemia at 5 mg/kg, po administered for 4 days and measured on day 9 post infection by Giemsa staining based microscopic analysis (reference value: 100 %); type: functional; details: time 4 day; outline: as §4
# [12] = tested on: Plasmodium berghei; test: Antimalarial activity against Plasmodium berghei NK65 infected in Swiss mouse assessed as parasitemia at 25 mg/kg, po administered for 4 days and measured on day 5 post infection by Giemsa staining based microscopic analysis (reference value: 100 %); type: functional; details: time 4 day; outline: as §3
# [13] = tested on: Plasmodium berghei; test: Antimalarial activity against Plasmodium berghei NK65 infected in Swiss mouse assessed as parasitemia at 25 mg/kg, po administered for 4 days and measured on day 9 post infection by Giemsa staining based microscopic analysis (reference value: 100 %); type: functional; details: time 4 day; outline: as §3
# [14] = tested on: Ferriprotoporphyrin IX; test: Binding affinity to Fe(III)PPIX (unknown origin) assessed as reduction in hypochromism by UV-Vis spectrophotometric analysis relative to control; details: concentration not given here
# Outline: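 Soret band (402 nm) absorbance of Fe(III)PPIX in Tris pH 7.5/aqueous DMSO was followed while 0.3 mM compound was titrated in to saturation. The blank was treated the same way to subtract compound absorbance. Hypochromism was taken as the percentage reduction in absorption intensity. Run in triplicate.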
# [15] = tested on: Ferriprotoporphyrin IX; test: Binding affinity to Fe(III)PPIX (unknown origin) assessed as association constant by UV-Vis spectrophotometric analysis relative to control
# Outline: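 UV-vis titration against Fe(III)PPIX at pH 7.5. Hemin stock was in DMSO and diluted in aqueous DMSO with 0.2 M Tris buffer pH 7.5. A 0.3 mM compound solution in the same solvent ratio was added in aliquots to 2 mL hemin solution. The blank received the same additions, and its absorbance was subtracted. A at 402 nm (Soret band) was fitted to a 1:1 complexation model by nonlinear least squares to give K. Run in triplicate.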
SMILES,"hemolysis at 16 h, 150 µM [1] [%]",CC50 at 48 h [2] [µM],IC50 [3] [µM],selectivity ratio [4],further results
O=C(O)c1ccc(/C=N/CCNc2ccnc3cc(Cl)ccc23)cc1,< 10,> 28.3,0.145,> 195,Activity [5]: 72.64%; Activity [6]: 21.67%
COc1cc(/C=N/Nc2ccnc3cc(Cl)ccc23)ccc1O,< 10,10.8,0.235,45.8,–
Oc1ccc(/C=N/Nc2ccnc3cc(Cl)ccc23)c(O)c1,< 10,7.27,0.235,30.9,–
CCN(CC)CCCC(C)Nc1ccnc2cc(Cl)ccc12 (centres undefined) [CHLOROQUINE],–,> 19.4,–,–,Activity [7]: Non-Toxic; Activity [8]: 94.04%; Activity [9]: 41.27%
O=C(O)c1ccc(/C=N/Nc2ccnc3cc(Cl)ccc23)cc1,< 10,82,0.335,245,–
O=Cc1ccc(/C=N/CCNc2ccnc3cc(Cl)ccc23)cc1,–,138,0.16,861,–
Oc1ccccc1/C=N/CCNc1ccnc2cc(Cl)ccc12,< 10,25.3,0.26,97.4,–
CC1(C)[C@@H](O[C@@H]2OC[C@H](O[C@@H]3OC[C@@H](O)[C@H](O)[C@H]3O)[C@H](O[C@H]3O[C@H](CO)[C@@H](O)[C@H](O)[C@H]3O)[C@H]2O[C@@H]2O[C@H](CO)[C@@H](O)[C@H](O)[C@H]2O[C@H]2O[C@H](CO)[C@@H](O)[C@H](O)[C@H]2O)CC[C@]2(C)[C@H]3CCC45OCC6(CC[C@@](C)(C=O)C[C@@H]64)[C@H](O)C[C@@]5(C)[C@]3(C)CC[C@@H]12 (some centres undefined) [SAPONIN],–,–,–,–,Activity [7]: Toxic
Oc1ccc(/C=N/CCNc2ccnc3cc(Cl)ccc23)cc1,< 10,130,0.162,802,–
Oc1cc(O)cc(/C=N/CCNc2ccnc3cc(Cl)ccc23)c1,< 10,79.3,0.205,387,–
Oc1cc(O)cc(/C=N/Nc2ccnc3cc(Cl)ccc23)c1,< 10,12.9,0.625,20.6,–
C[C@@H]1CC[C@H]2[C@@H](C)C(=O)O[C@@H]3O[C@@]4(C)CC[C@@H]1[C@]32OO4 [ARTEMISININ],–,–,–,–,Activity [10]: 94.9%; Activity [11]: 96.64%
Oc1ccc(/C=N/CCNc2ccnc3cc(Cl)ccc23)c(O)c1,< 10,171,0.172,990,Activity [5]: 71.15%; Activity [6]: 40.13%; Activity [12]: 93.7%; Activity [13]: 41.01%; inhibition [14]: 50.4%; log K [15]: 4.77
